Experimental data reported in ChEMBL document CHEMBL1121766, “Chemical modification of aminoglycosides. 3. Synthesis of 2"-deoxykanamycins from neamine” (1981).
≈ marks a conversion by molar mass, not a printed value.

Legend:
Escherichia coli = test: Compound was tested in vitro for antibacterial activity against Escherichia coli UC 45; format: functional
Procedure, shortened: (§1)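 MIC by microplate broth dilution: serial twofold dilutions of antibiotic in brain-heart infusion broth, each well inoculated with standardized cell suspension to ~10^5 viable cells per mL of drug-supplemented medium. Incubated 37 °C for 20 h; MIC read as lowest concentration inhibiting visible growth.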

Klebsiella pneumoniae = test: Compound was tested in vitro for antibacterial activity against Klebsiella pneumoniae UC 58; format: functional; procedure, shortened: as §1
Pseudomonas aeruginosa [1] = test: Compound was tested in vitro for antibacterial activity against Pseudomonas aeruginosa UC 3679; format: functional; procedure, shortened: as §1
Pseudomonas aeruginosa [2] = test: Compound was tested in vitro for antibacterial activity against Pseudomonas aeruginosa UC 3680; format: functional; procedure, shortened: as §1
Pseudomonas aeruginosa [3] = test: Compound was tested in vitro for antibacterial activity against Pseudomonas aeruginosa UC 3681; format: functional; procedure, shortened: as §1
Pseudomonas aeruginosa [4] = test: Compound was tested in vitro for antibacterial activity against Pseudomonas aeruginosa UC 3682; format: functional; procedure, shortened: as §1
Pseudomonas aeruginosa [5] = test: Compound was tested in vitro for antibacterial activity against Pseudomonas aeruginosa UC 3683; format: functional; procedure, shortened: as §1
Pseudomonas aeruginosa [6] = test: Compound was tested in vitro for antibacterial activity against Pseudomonas aeruginosa UC 6436; format: functional; procedure, shortened: as §1
Pseudomonas aeruginosa [7] = test: Compound was tested in vitro for antibacterial activity against Pseudomonas aeruginosa UC 95; format: functional; procedure, shortened: as §1
Proteus mirabilis = test: Compound was tested in vitro for antibacterial activity against Proteus mirabilis UC 6671; format: functional; procedure, shortened: as §1
Proteus vulgaris = test: Compound was tested in vitro for antibacterial activity against Proteus vulgaris UC 93; format: functional; procedure, shortened: as §1
Salmonella typhi = test: Compound was tested in vitro for antibacterial activity against Salmonella typhi UC 215; format: functional, Salmonella enterica subsp. enterica serovar Typhi; details: Salmonella enterica
Procedure, shortened: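 Microplate broth dilution: serial twofold antibiotic dilutions in brain-heart infusion broth, inoculated with a standardized cell suspension to a final ~10^5 viable cells per mL. Incubated 37 °C for 20 h. MIC read as the lowest concentration that inhibited visible growth.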

[8] = Compound was tested in vitro for antibacterial activity against Salmonella schottmuelleri UC 126; format: functional; procedure, shortened: as §1
Enterococcus faecalis = test: Compound was tested in vitro for antibacterial activity against Streptococcus faecalis UC 694; format: functional; procedure, shortened: as §1
Serratia marcescens = test: Compound was tested in vitro for antibacterial activity against Serratia marcescens UC 131; format: functional; procedure, shortened: as §1
Streptococcus pneumoniae = test: Compound was tested in vitro for antibacterial activity against Streptococcus pneumoniae UC 41; format: functional; procedure, shortened: as §1
Staphylococcus aureus = test: Compound was tested in vitro for antibacterial activity against Staphylococcus aureus UC76; format: functional; procedure, shortened: as §1
Streptococcus pyogenes = test: Compound was tested in vitro for antibacterial activity against Streptococcus pyogenes UC 152; format: functional; procedure, shortened: as §1

| Compound | MIC (Escherichia coli) [µg/mL] | MIC (Klebsiella pneumoniae) [µg/mL] | MIC (Pseudomonas aeruginosa [1]) [µg/mL] | MIC (Pseudomonas aeruginosa [2]) [µg/mL] | MIC (Pseudomonas aeruginosa [3]) [µg/mL] | MIC (Pseudomonas aeruginosa [4]) [µg/mL] | MIC (Pseudomonas aeruginosa [5]) [µg/mL] | MIC (Pseudomonas aeruginosa [6]) [µg/mL] | MIC (Pseudomonas aeruginosa [7]) [µg/mL] | MIC (Pseudomonas aeruginosa [7]; Pseudomonas aeruginosa, read-out: MIC) [µg/mL] | MIC (Proteus mirabilis) [µg/mL] | MIC (Proteus vulgaris) [µg/mL] | MIC (Salmonella typhi) [µg/mL] | MIC [8] [µg/mL] | MIC (Enterococcus faecalis) [µg/mL] | MIC (Serratia marcescens) [µg/mL] | MIC (Streptococcus pneumoniae) [µg/mL] | MIC (Staphylococcus aureus) [µg/mL] | MIC (Streptococcus pyogenes) [µg/mL] |
| --- | --- | --- | --- | --- | --- | --- | --- | --- | --- | --- | --- | --- | --- | --- | --- | --- | --- | --- | --- |
| NCC1CCC(N)C(OC2C(N)CC(N)C(OC3CC(N)C(O)C(CO)O3)C2O)O1 (stereo not drawn) | 62.5 (≈ 144 µM) | 3.9 (≈ 8.95 µM) | 7.8 (≈ 17.9 µM) | 7.8 (≈ 17.9 µM) | 15.6 (≈ 35.8 µM) | 15.6 (≈ 35.8 µM) | 7.8 (≈ 17.9 µM) | > 125 | 7.8 (≈ 17.9 µM) | 15.6 (≈ 35.8 µM) | 62.5 (≈ 144 µM) | 31.2 (≈ 71.6 µM) | 15.6 (≈ 35.8 µM) | 15.6 (≈ 35.8 µM) | 250 (≈ 574 µM) | 15.6 (≈ 35.8 µM) | 250 (≈ 574 µM) | < 1 | 7.8 (≈ 17.9 µM) |
| NCC1OC(OC2C(N)CC(N)C(OC3CC(N)C(O)C(CO)O3)C2O)C(N)C(O)C1O (stereo not drawn) | 31.2 (≈ 66.7 µM) | 3.9 (≈ 8.34 µM) | – | – | – | – | – | – | – | – | 62.5 (≈ 134 µM) | – | – | 15.6 (≈ 33.4 µM) | 1000 (≈ 2140 µM) | 31.2 (≈ 66.7 µM) | 500 (≈ 1070 µM) | 3.9 (≈ 8.34 µM) | 15.6 (≈ 33.4 µM) |
